In brackets after ≈: the same amount, converted by molar mass. Several values for one entry are separate records, joined by “and”; a condition that tells them apart may be missing. Equal entries are not always repeated. Where two headings read alike, the source gives them in different places.
Columns and labels:
Assay type in all cases: cell-based, Human
TK6 cells [1] = assay: Generation of reactive oxygen species; details: for level of ROS generated: DEHP 234μM, MEHP 196μM (IC50's), cisplatin 13uM
[2] = test system: caspases 3 and 7 in TK6 cells; assay: Activation of caspases 3 and 7
TK6 cells [3] = details: DEHP 234μM, MEHP 196μM (IC50's), valinomycin 11 uM
TK6 cells [4] = assay: Cell viability / IC50 by trypan blue exclusion; details: for IC50 (cell viability): same value expressed in mg/L
Summary of the method: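 TK6 lymphoblasts were grown in RPMI 1640 with 10% FBS at 37°C, 5% CO2, and subcultured at 1×10^6 cells per 3.5 mL to keep exponential growth. Cells were exposed for 24, 48 or 72 h to test compound at 10–500 μM ([…]). Viability was counted by trypan blue exclusion on an automated cell counter, and the 50% inhibitory concentration was read from the viability curves.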

[5] = 24 hours exposure, DEHP and MEHP at IC50's, staurosporine 1 uM
[6] = 48 hours exposure, DEHP 234μM, MEHP 196μM (IC50's), staurosporine 1μM
[7] = read-out: IC50 (cell viability), 24 hours of exposure
[8] = read-out: IC50 (cell viability), 48 hours of exposure
[9] = read-out: IC50 (cell viability), 72 hours of exposure

| SMILES | level of ROS generated (TK6 cells [1]; 24 hours exposure) [FSU] | level of ROS generated (TK6 cells [1]; 48 hours exposure) [FSU] | caspases 3 and 7 activation [2, 5] [FSU] | caspases 3 and 7 activation [2, 6] [FSU] | mitochondrial membrane permeability (TK6 cells [3]; 24 hours exposure) [FSU] | mitochondrial membrane permeability (TK6 cells [3]; 48 hours exposure) [FSU] | IC50 (cell viability) (TK6 cells [4]; 48 hours of exposure) [µg/mL] | IC50 (cell viability) (TK6 cells [4]; 72 hours of exposure) [µg/mL] | IC50 (TK6 cells [4]; [7]) | IC50 (TK6 cells [4]; [8]) [µM] | IC50 (TK6 cells [4]; [9]) [µM] | ROS production relative to the parent DEHP (TK6 cells [1]; comparison among phthalates at IC50 doses) |
| --- | --- | --- | --- | --- | --- | --- | --- | --- | --- | --- | --- | --- |
| N.N.[Cl][Pt][Cl] [Cisplatin, cis-diammineplatinum (II) dichloride, reference compound] | 1348.85 | 1575.35 |  |  |  |  |  |  |  |  |  |  |
| CCCCC(CC)COC(=O)c1ccccc1C(=O)OCC(CC)CCCC (centres unmarked) [DEHP, diethylhexyl phthalate] | 458.54 | 793.27 | 122.13 | 1406.94 | 1100.85 | 2505.58 | 91.4 (≈ 234 µM) | 39.06 (≈ 100 µM) | ~250 µM and 250 µM | 234 | 100 |  |
| CC(C)[C@@H]1NC(=O)[C@H](C)OC(=O)[C@@H](C(C)C)NC(=O)[C@@H](C(C)C)OC(=O)[C@H](C(C)C)NC(=O)[C@H](C)OC(=O)[C@@H](C(C)C)NC(=O)[C@@H](C(C)C)OC(=O)[C@H](C(C)C)NC(=O)[C@H](C)OC(=O)[C@@H](C(C)C)NC(=O)[C@@H](C(C)C)OC1=O [valinomycin, Valinomycin, reference compound] |  |  |  |  | 1079.18 | 2327.65 |  |  |  |  |  |  |
| CCCCC(CC)COC(=O)c1ccccc1C(=O)O (centres unmarked) [MEHP, monoethylhexyl phthalate] | 816.53 | 1518.75 | 292.80 | 1209.72 | 1630.94 | 2210.09 | 54.55 (≈ 196 µM) | 22.27 (≈ 80 µM) | 250 µM | 196 | 80 | twice as much |
| CN[C@@H]1C[C@H]2O[C@@](C)([C@@H]1OC)n1c3ccccc3c3c4c(c5c6ccccc6n2c5c31)C(=O)NC4 [Staurosporine, reference compound] |  |  | 1390.92 | 1322.55 |  |  |  |  |  |  |  |  |
